Reference: ChEMBL document CHEMBL4038267, “Antiproliferative Activity of Natural Taiwaniaquinoids and Related Compounds” (J Nat Prod, 2017)

Columns and labels:
Assay type in all cases: functional, cell-based
A549 = test: Antiproliferative activity against human A549 cells after 3 days by sulforhodamine B assay; conditions: A549, 72 h
In short: (§1)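 Cells from a university core cell-culture facility, grown in DMEM with 10% heat-inactivated FBS, penicillin-streptomycin and 2 mM L-glutamine at 37 °C, 5% CO2, 90% humidity. Seeded at 1 × 10^4 cells/cm2 in quadruplicate, treated after 24 h with increasing concentrations. Fixed in cold 10% TCA, stained with 0.4% sulforhodamine in 1% HOAc, solubilized in 10 mM Tris pH 10.5, OD 492 nm. IC50 by linear interpolation of semilog curves; mean ± SEM, four determinations.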

MCF7 = test: Antiproliferative activity against human MCF7 cells after 3 days by sulforhodamine B assay; conditions: MCF7, 72 h; in short: as §1
T84 = test: Antiproliferative activity against human T84 cells after 3 days by sulforhodamine B assay; conditions: T84, 72 h; in short: as §1

SMILES	IC50 (A549)	IC50 (MCF7)	IC50 (T84)
CC(=O)OC[C@H]1C2=C(C(=O)C(Br)=C(C(C)C)C2=O)[C@@]2(C)CCC[C@@](C)(COC(C)=O)[C@H]12	1.1 µM	1.8 µM	1.6 µM
CC(C)C1=C(O)C(=O)C2=C(C1=O)[C@H](CO)[C@H]1C(C)(C)CCC[C@]21C	43.6 µM	39.9 µM	35.3 µM
CC(=O)OC[C@H]1C2=C(C(=O)C=C(C(C)C)C2=O)[C@@]2(C)CCCC(C)(C)[C@H]12	21.1 µM	13.6 µM	28.8 µM
COC(=O)[C@]1(C)CCC[C@]2(C)C3=C(C(=O)C(C(C)C)=C(OC)C3=O)[C@H](CO)[C@@H]12	22.9 µM	10 µM	31.4 µM
C=C1C2=C(C(=O)C(OC)=C(C(C)C)C2=O)[C@@]2(C)CCCC(C)(C)C12O (some centres undefined)	23.8 µM	12.6 µM	24.9 µM
CC(C)C1=C(Br)C(=O)C2=C(C[C@H]3C(C)(C)CCC[C@]23C)C1=O	11.8 µM	2.2 µM	3.2 µM
C=C1C2=C(C(=O)C(OC)=C(C(C)C)C2=O)[C@@]2(C)CCC[C@@](C)(C(=O)OC)[C@H]12	19.7 µM	17 µM	15.7 µM
CC(C)C1=C(O)C(=O)[C@]23O[C@@]2(C1=O)[C@H](CO)[C@H]1C(C)(C)CCC[C@@]13C	19.2 µM	17.1 µM	17.1 µM
CC(C)C1=C(Br)C(=O)C2=C(C=C3C(C)(C)CCC[C@@]32C)C1=O	22.1 µM	3.2 µM	6.2 µM
COC(=O)[C@]1(C)CCC[C@]2(C)C3=C(C(=O)C(C(C)C)=C(O)C3=O)[C@H](CO)[C@@H]12	8.6 µM	32.1 µM	23.2 µM
CC(=O)OC[C@H]1c2c(O)c(C(C)C)cc(O)c2[C@@]2(C)CCCC(C)(C)[C@H]12	19.4 µM	36.1 µM	25 µM
CC(C)C1=CC(=O)C2=C(C=C3C(C)(C)CCC[C@@]32C)C1=O	15 µM	7.1 µM	8.6 µM
CC(C)C1=CC(=O)C2=C(C1=O)[C@H](CO)[C@H]1C(C)(C)CCC[C@]21C	12.5 µM	15.7 µM	18 µM
COC(=O)[C@]1(C)CCC[C@]2(C)C3=C(C(=O)C(C(C)C)=C(OC)C3=O)[C@H](C=O)[C@@H]12	12.1 µM	11.4 µM	12.8 µM
CC(=O)OC[C@H]1C2=C(C(=O)C(Br)=C(C(C)C)C2=O)[C@@]2(C)CCCC(C)(C)[C@H]12	29.7 µM	4 µM	29.5 µM
C=C1C2=C(C(=O)C(OC)=C(C(C)C)C2=O)[C@@]2(C)CCCC(C)(C)[C@H]12	30.9 µM	12.4 µM	32.3 µM
COC(=O)[C@]1(C)CCC[C@]2(C)C3=C(C(=O)C(C(C)C)=C(Br)C3=O)[C@H](COC(C)=O)[C@@H]12	2.4 µM	2.4 µM	2.9 µM
C=C1[C@H]2C(C)(C)CCC[C@]2(C)C2(O)C(=O)C(OC)=C(C(C)C)C(=O)C12O (some centres undefined)	27.2 µM	36.4 µM	36.3 µM
C=C1C2=C(C(=O)C(Br)=C(C(C)C)C2=O)[C@@]2(C)CCCC(C)(C)[C@H]12		1.3 µM	9.6 µM
CC(C)C1=CC(=O)C2=C(C[C@H]3C(C)(C)CCC[C@]23C)C1=O	30.3 µM	16.1 µM	6 µM
C=C1C2=C(C(=O)C(Br)=C(C(C)C)C2=O)[C@@]2(C)CCCC(C)(C)C12O (some centres undefined)	1.5 µM	1 µM	5.2 µM
CC(C)C1=C(Br)C(=O)C2=C(C1=O)[C@H](CO)[C@H]1C(C)(C)CCC[C@]21C	12.2 µM	2.1 µM	6.7 µM
COC1=C(C(C)C)C(=O)C2=C(C1=O)[C@@]1(C)CCCC(C)(C)[C@@H]1C2 [TAIWANIAQUINONE G]	30.5 µM	16.8 µM	14.1 µM
COC1=C(C(C)C)C(=O)C2=C(C1=O)[C@@]1(C)CCCC(C)(C)[C@@H]1[C@H]2C=O [TAIWANIAQUINONE]	10.1 µM	15.4 µM	11.9 µM
CC(C)C1=C(O)C(=O)C2=C(C1=O)[C@H](C=O)[C@H]1C(C)(C)CCC[C@]21C [TAIWANIQUINONE A]	25.1 µM	28.6 µM	30.9 µM
